Assay results as given in ChEMBL document CHEMBL3112511, “1,2-Dihydro-2-oxopyridine-3-carboxamides: the C-5 substituent is responsible for functionality switch at CB2 cannabinoid receptor” (Eur J Med Chem, 2014).
Active and inactive are the calls of the source. The calls are words filed in the database; no cut-off is given here.

What was measured:
Cannabinoid receptor 2 [1] = biological target: T1, Cannabinoid receptor 2 (Homo sapiens, UniProt P34972); experiment: Displacement of [3H]CP55,940 from human recombinant CB2 receptor expressed in HEK293 cell membranes after 90 mins
T1 sequence (P34972 whole entry): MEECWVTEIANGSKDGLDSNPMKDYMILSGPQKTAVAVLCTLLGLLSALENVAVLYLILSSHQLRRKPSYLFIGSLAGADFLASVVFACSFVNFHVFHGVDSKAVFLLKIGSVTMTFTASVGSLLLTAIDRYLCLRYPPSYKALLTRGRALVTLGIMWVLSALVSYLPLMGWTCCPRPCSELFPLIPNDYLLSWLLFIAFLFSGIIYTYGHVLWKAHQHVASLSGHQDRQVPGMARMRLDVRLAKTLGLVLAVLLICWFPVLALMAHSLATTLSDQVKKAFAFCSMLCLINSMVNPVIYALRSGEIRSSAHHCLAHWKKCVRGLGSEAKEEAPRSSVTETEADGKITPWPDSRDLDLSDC

Cannabinoid receptor 2 [2] = biological target: T1, Cannabinoid receptor 2; experiment: Agonist activity at human CB2 receptor expressed in CHO membranes by [35S]GTPgammaS binding assay; assay type: functional, cell membranes
Outline: (§1)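 [35S]GTPgammaS binding in membranes from hCB2-transfected CHO cells; stimulation or inhibition of constitutive activity measured from dose-response curves. Mock-transfected cell membranes as control. Three independent experiments in duplicate.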

Cannabinoid receptor 2 [3] = biological target: T1, Cannabinoid receptor 2; experiment: Neutral antagonist activity at human CB2 receptor expressed in CHO membranes by [35S]GTPgammaS binding assay in presence of SR144528; assay type: functional, cell membranes
Outline: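 [35S]GTPgammaS binding in hCB2-CHO membranes; compound added against inverse agonist SR144528 at 3 nM to assess reversal of its response. Three independent experiments in duplicate.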

[4] = biological target: Cannabinoid receptor 1 (Rattus norvegicus) (UniProt P20272); experiment: Antagonist activity at CB1 receptor in rat cerebellar membranes at <10 uM by [35S]GTPgammaS binding assay; assay type: functional, cell membranes; settings: Cerebellum, Membrane
Chain of Cannabinoid receptor 1 (Rattus norvegicus) (P20272 whole entry): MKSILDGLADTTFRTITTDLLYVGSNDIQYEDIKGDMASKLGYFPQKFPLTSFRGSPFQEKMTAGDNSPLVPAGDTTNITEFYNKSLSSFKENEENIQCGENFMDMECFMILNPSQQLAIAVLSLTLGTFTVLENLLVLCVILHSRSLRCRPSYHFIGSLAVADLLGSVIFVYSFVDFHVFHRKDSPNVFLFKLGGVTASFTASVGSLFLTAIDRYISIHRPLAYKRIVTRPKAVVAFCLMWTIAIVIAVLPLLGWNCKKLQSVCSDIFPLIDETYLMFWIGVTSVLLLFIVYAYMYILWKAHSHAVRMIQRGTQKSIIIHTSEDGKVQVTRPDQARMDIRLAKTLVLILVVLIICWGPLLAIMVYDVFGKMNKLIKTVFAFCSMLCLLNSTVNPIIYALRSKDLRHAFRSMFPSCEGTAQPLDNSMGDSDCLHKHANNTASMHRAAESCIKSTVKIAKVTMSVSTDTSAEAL
Outline: (§2)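 [35S]GTPgammaS binding in rat cerebellar membranes as CB1R-mediated G protein activity; compounds tested for stimulation or antagonism. Three independent experiments in duplicate.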

Cannabinoid receptor 2 [5] = biological target: T1, Cannabinoid receptor 2; experiment: Antagonist activity at human CB2 receptor expressed in CHO membranes assessed as inhibition of HU-210-induced [35S]GTPgammaS binding; assay type: functional, cell membranes
Outline: (§3)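 [35S]GTPgammaS binding in hCB2-CHO membranes; test compound against HU210 (1 nM for single-point reversal; full HU210 dose-responses for competitive analysis, pA2 derived). Three independent experiments in duplicate.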

Cannabinoid receptor 1 [6] = biological target: Cannabinoid receptor 1 (Homo sapiens, UniProt P21554); experiment: Displacement of [3H]CP55,940 from human recombinant CB1 receptor expressed in HEK293 cell membranes after 90 mins
Chain of Cannabinoid receptor 1 (Homo sapiens, UniProt P21554) (P21554 whole entry): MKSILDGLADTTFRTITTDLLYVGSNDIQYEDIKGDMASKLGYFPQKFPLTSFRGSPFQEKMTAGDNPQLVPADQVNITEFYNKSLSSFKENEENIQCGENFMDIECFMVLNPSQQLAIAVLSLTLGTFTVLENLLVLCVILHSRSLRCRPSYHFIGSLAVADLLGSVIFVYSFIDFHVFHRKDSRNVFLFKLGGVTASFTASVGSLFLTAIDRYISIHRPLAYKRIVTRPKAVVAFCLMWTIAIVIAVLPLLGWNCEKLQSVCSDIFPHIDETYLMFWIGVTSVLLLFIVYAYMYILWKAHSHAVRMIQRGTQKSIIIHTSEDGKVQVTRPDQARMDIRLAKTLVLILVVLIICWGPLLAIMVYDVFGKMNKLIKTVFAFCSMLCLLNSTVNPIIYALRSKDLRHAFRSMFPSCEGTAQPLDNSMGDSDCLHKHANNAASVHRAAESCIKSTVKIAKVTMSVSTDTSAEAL

Cannabinoid receptor 2 [7] = biological target: T1, Cannabinoid receptor 2; experiment: Partial inverse agonist activity at human CB2 receptor expressed in CHO membranes by [35S]GTPgammaS binding assay relative to basal control; assay type: functional, cell membranes; outline: as §1
HEK293 = experiment: Selectivity index, ratio of Ki for human recombinant CB1 receptor expressed in HEK293 cell membranes to Ki for human recombinant CB2 receptor expressed in HEK293 cell membranes; assay type: cell-based
Cannabinoid receptor 2 [8] = biological target: T1, Cannabinoid receptor 2; experiment: Competitive antagonist activity at human CB2 receptor expressed in CHO membranes assessed as inhibition of HU-210-induced [35S]GTPgammaS binding; assay type: functional, cell membranes; settings: read-out: pA2 (converted); outline: as §3
[9] = biological target: Cannabinoid receptor 1 (Rattus norvegicus) (UniProt P20272); experiment: Agonist activity at CB1 receptor in rat cerebellar membranes at <10 uM by [35S]GTPgammaS binding assay; assay type: functional, cell membranes; settings: Cerebellum, Membrane; outline: as §2
Cannabinoid receptor 1 [10] = biological target: Cannabinoid receptor 1 (Rattus norvegicus, UniProt P20272); experiment: Agonist activity at CB1 receptor in rat cerebellar membranes by [35S]GTPgammaS binding assay; assay type: functional, cell membranes, Cerebellum, Membrane; outline: as §2
Chain of Cannabinoid receptor 1 (Rattus norvegicus, UniProt P20272) (P20272 whole entry): as the sequence (P20272 whole entry) above

[11] = Selectivity ratio of EC50 for CB1 receptor in rat cerebellar membranes to EC50 for human CB2 receptor expressed in CHO membranes; assay type: cell membranes
Cannabinoid receptor 2 [12] = biological target: T1, Cannabinoid receptor 2; experiment: Inverse agonist activity at human CB2 receptor expressed in CHO membranes by [35S]GTPgammaS binding assay; assay type: functional, cell membranes; outline: as §1

Row | Compound | Ki (Cannabinoid receptor 2 [1]) [nM] | Ki (Cannabinoid receptor 1 [6]) [nM] | Ratio Ki (HEK293) | further results
1 | COc1ccc(-c2cc(C(=O)NC3CCCCCC3)c(=O)n(Cc3ccc(F)cc3)c2)cc1 | 1 | 63 | 63 | Activity (Cannabinoid receptor 2 [2]): inactive; Activity (Cannabinoid receptor 2 [3]): Active; Activity [4]: inactive; inhibition (Cannabinoid receptor 2 [5]): Dose-dependent effect; Activity (Cannabinoid receptor 2 [7]): 88%; Kb (Cannabinoid receptor 2 [8]): 100 nM; Activity [9]: inactive
2 | CCCCn1cccc(C(=O)NC2CCC(C)CC2)c1=O (stereo not drawn) | 104 | 1620 | 15.6 | –
3 | CCOC(=O)CCCn1cccc(C(=O)NC2CCCCCC2)c1=O | 1830 | > 10000 | – | –
4 | O=C(NC1CCCCCC1)c1cccn(Cc2ccc(Cl)cc2)c1=O | 4.2 | 55 | 13.1 | –
5 | CCOC(=O)/C=C/c1cc(C(=O)NC2CCCCCC2)c(=O)n(Cc2ccc(F)cc2)c1 | 13.7 | 24.8 | 1.8 | –
6 | CC1CCC(NC(=O)c2cccn(CCO)c2=O)CC1 (stereo not drawn) | > 10000 | > 10000 | – | –
7 | CCCCOc1ncc(Br)cc1C(=O)NC1CCCCCC1 | 396 | > 10000 | – | –
8 | O=C(NC1CCCCCC1)c1cc(Br)cn(Cc2ccc(F)cc2)c1=O | 2.2 | 8.8 | 4 | –
9 | O=C(NC1CCCCCC1)c1cccnc1OCc1ccccc1 | 481 | 1920 | 4 | –
10 | O=C(NC1CCCCCC1)c1cc(Br)cn(CCN2CCOCC2)c1=O | 65 | 243 | 3.7 | –
11 | CCCn1cccc(C(=O)NC2CCC(C)CC2)c1=O (stereo not drawn) | 583 | > 10000 | – | –
12 | O=C(NC1CCCCCC1)c1cccn(Cc2ccc(I)cc2)c1=O | 187 | 1270 | 6.8 | –
13 | CC1CCC(NC(=O)c2cccn(Cc3ccc(F)cc3)c2=O)CC1 (stereo not drawn) | 4.8 | 70 | 14.6 | –
14 | O=C(NC1CCCCCC1)c1cccn(Cc2ccccc2)c1=O | 8 | 56 | 7 | –
15 | O=C(NC1CCCCCC1)c1cccn(Cc2ccc(F)cc2)c1=O | – | – | 5.5 | EC50 (Cannabinoid receptor 1 [10]): 1580 nM; EC50 (Cannabinoid receptor 2 [2]): 6.31 nM; Ratio EC50 [11]: 200
16 | O=C(NC1CCCCCC1)c1cc(-c2ccc(F)cc2)cn(CCN2CCOCC2)c1=O | 63 | 2730 | 43.4 | –
17 | O=C(NC1CCCCCC1)c1cccn(Cc2cccc(I)c2)c1=O | 397 | 1830 | 4.6 | –
18 | O=C(NC1CCCCCC1)c1cc(/C=C/c2ccccc2)cn(Cc2ccc(F)cc2)c1=O | 7.9 | 24 | 3 | –
19 | CC1CCC(NC(=O)c2cccnc2OCc2ccc(F)cc2)CC1 (stereo not drawn) | 80 | 884 | 11 | –
20 | O=C(NC1CCCCCC1)c1cc(-c2ccccc2)cn(Cc2ccc(F)cc2)c1=O | 1.2 | 35 | 29 | Activity [4]: inactive; IC50 (Cannabinoid receptor 2 [12]): 1.58 nM; Activity [9]: inactive
21 | CC1CCC(NC(=O)c2cccnc2OCc2ccccc2)CC1 (stereo not drawn) | 594 | 3090 | 5.2 | –
22 | CCCCn1cc(Br)cc(C(=O)NC2CCCCCC2)c1=O | 5.1 | 23 | 4.5 | –
23 | O=C(NC1CCCCCC1)c1cc(-c2ccc(F)cc2)cn(Cc2ccc(F)cc2)c1=O | 2.8 | 24 | 8.6 | –
24 | CC1CCC(NC(=O)c2cccn(Cc3ccccc3)c2=O)CC1 (stereo not drawn) | 53 | 386 | 7.3 | –
25 | CC1CCC(NC(=O)c2cccn(CCCO)c2=O)CC1 (stereo not drawn) | > 10000 | > 10000 | – | –
26 | O=C(O)CCCn1cccc(C(=O)NC2CCCCCC2)c1=O | > 10000 | > 10000 | – | –
